Results from publication PMC7347020 (Science (New York, N.Y.), 2020).
pIC50: −log10 of the molar value. Like-named read-outs stand apart in the source and are kept apart here. Each block holds one compound with its values, some of them ahead of it.

Experiments:
PARP-1 [1] = molecular target: T1, PARP-1 (Homo sapiens, UniProt P09874); assay: Classification of PARPi by allosteric effects; conditions: based on HXMS and DNA binding studies
CATΔHD [2] = conditions: cited from earlier work
PARP-1 [3] = molecular target: T1, PARP-1; assay: FP DNA binding affinity of PARP-1 for SSB-DNA
PARP-1 [4] = molecular target: T1, PARP-1; assay: SPR dissociation kinetics of PARP-1 from SSB-DNA; type: binding
WT PARP-1 = WT PARP-1 (Homo sapiens, UniProt P09874); assay: FP DNA competition; type: binding; conditions: WT PARP-1, with or without inhibitor
WT PARP-1, sequence (P09874 whole entry): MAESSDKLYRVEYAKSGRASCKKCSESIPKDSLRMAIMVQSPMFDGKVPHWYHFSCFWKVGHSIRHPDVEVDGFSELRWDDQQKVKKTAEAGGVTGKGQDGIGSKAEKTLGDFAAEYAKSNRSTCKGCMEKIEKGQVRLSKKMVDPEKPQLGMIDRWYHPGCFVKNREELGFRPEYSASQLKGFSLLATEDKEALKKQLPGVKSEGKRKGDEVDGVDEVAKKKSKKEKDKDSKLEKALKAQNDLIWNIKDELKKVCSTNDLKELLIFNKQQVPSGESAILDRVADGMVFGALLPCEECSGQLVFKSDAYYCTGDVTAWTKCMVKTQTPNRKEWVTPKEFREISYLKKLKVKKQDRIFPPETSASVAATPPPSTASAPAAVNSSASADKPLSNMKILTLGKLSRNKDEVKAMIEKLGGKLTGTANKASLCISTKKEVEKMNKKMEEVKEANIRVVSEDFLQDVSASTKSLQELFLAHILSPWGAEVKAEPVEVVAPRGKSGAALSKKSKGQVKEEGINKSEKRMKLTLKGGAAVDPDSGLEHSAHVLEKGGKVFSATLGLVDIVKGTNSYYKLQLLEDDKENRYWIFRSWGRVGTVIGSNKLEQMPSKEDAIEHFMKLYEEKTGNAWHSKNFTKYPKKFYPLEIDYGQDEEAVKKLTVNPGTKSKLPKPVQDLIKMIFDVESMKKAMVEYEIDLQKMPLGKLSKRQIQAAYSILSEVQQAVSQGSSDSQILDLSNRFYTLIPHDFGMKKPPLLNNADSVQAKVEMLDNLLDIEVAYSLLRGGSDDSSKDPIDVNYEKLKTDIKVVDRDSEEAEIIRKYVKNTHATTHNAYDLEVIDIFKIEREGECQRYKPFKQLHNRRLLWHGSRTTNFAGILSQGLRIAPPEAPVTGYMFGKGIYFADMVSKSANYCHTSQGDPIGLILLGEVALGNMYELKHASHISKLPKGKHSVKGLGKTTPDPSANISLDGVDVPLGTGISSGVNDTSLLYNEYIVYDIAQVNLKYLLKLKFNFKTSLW

PARP-1 W318R [5] = molecular target: T2, PARP-1 W318R (Homo sapiens, UniProt P09874, W318R); assay: FP DNA competition, W318R mutant; type: binding
T2 sequence (P09874 whole entry W318R): as the sequence (P09874 whole entry) above, with W318R counted along it
Outline: (§1)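 Fluorescence polarization competition used FAM-labeled SSB-DNA bound by the PARP-1 variant, challenged with unlabeled SSB-DNA, with or without test compound.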

PARP-1 R591C [6] = molecular target: T3, PARP-1 R591C (Homo sapiens, UniProt P09874, R591C); assay: FP DNA competition, R591C mutant; type: binding
T3 sequence (P09874 whole entry R591C): as the sequence (P09874 whole entry) above, with R591C counted along it
Outline: as §1

PARP-1 D766/770A [7] = molecular target: T4, PARP-1 D766/770A (Homo sapiens, UniProt P09874, D766A/D770A); assay: FP DNA competition, D766/770A mutant; type: binding
T4 sequence (P09874 whole entry D766A/D770A): as the sequence (P09874 whole entry) above, with D766A, D770A counted along it
Outline: as §1

PARP-1 CAT = PARP-1 CAT (Homo sapiens, UniProt P09874); assay: DSF thermal stability, CAT domain; type: binding
PARP-1 CAT, sequence (P09874 661-1014 limits assumed): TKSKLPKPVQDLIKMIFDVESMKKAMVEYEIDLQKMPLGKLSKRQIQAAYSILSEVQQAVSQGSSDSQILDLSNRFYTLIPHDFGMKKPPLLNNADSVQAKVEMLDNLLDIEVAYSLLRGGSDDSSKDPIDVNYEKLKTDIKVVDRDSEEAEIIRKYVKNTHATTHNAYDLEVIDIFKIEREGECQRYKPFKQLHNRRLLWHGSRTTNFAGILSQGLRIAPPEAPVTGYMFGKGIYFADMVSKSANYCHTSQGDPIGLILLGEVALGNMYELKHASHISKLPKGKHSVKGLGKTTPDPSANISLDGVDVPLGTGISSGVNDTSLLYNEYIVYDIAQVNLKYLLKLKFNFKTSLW
Outline: (§2)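 Protein melting temperature was measured by differential scanning fluorimetry with and without test compound. ΔTM was taken as TM with compound minus TM without compound.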

CATΔHD [8] = assay: DSF thermal stability, CATΔHD; type: binding
Outline: as §2

PARP-1 [9] = molecular target: T1, PARP-1; assay: HXMS of WT PARP-1/SSB-DNA complex; conditions: PARP-1/SSB-DNA complex with versus without inhibitor
PARP-1 W318R [10] = molecular target: T2, PARP-1 W318R; assay: HXMS of PARP-1 W318R/SSB-DNA; conditions: W318R mutant
PARP-1 R591C [11] = molecular target: T3, PARP-1 R591C; assay: HXMS of PARP-1 R591C/SSB-DNA; conditions: R591C mutant
PARP-1 D766/770A [12] = molecular target: T4, PARP-1 D766/770A; assay: HXMS of PARP-1 D766/770A/SSB-DNA; conditions: D766/770A mutant
Outline: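 PARP-1 (2.6 μM) was mixed with SSB-DNA (5 μM) and, where applicable, inhibitor (5.2 μM). Deuterium on-exchange ran at RT in 10 mM HEPES pD 7.0, 150 mM NaCl (final 75% D2O). Samples were quenched in ice-cold buffer, frozen in liquid nitrogen, pepsin-digested, separated on C18 and analysed by electrospray MS for per-peptide deuteration.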

PARP-1 [13] = molecular target: T1, PARP-1; conditions: cited from earlier work
PARP-1 [14] = molecular target: T1, PARP-1; assay: PARP-1 catalytic inhibition; type: biochemical; conditions: catalytic inhibitory potency; not shown
[15] = system: MMS-treated CAPAN-1 cells; assay: Chromatin fractionation assay; type: cell-based; conditions: 1, 10 and 25 μM, 0.01% MMS
Outline: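 Chromatin fractionation measured chromatin-bound PARP-1 in cells exposed to 0.01% MMS, with or without test compound.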

[16] = system: ADP-ribosylation activity in cells; assay: Measurement of PAR in cells; type: cell-based; conditions: 0.01, 0.1, 1 and 10 μM, 0.01% MMS
Outline: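 Cells were co-treated with test compound and 0.01% MMS. Cellular poly(ADP-ribose) was detected by western blot with an anti-pan-ADP-ribose binding reagent.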

[17] = system: CAL51 PARP-1−/− cells transfected with PARP-1-GFP; assay: Microirradiation assay, PARP-1-GFP residence at DNA damage sites; type: cell-based
CAPAN-1 cells = assay: Cell survival assay, CAPAN-1; type: cell-based; conditions: cell survival experiment
[18] = system: SUM149PT-BRCA1mut and SUM149PT-BRCA1rev cells; assay: Cell survival assay, SUM149PT-BRCA1mut versus SUM149PT-BRCA1rev; type: cell-based
[19] = system: parental or PARP-1−/− cells; assay: Survival assay, parental or PARP-1−/− cells; type: cell-based; conditions: low concentrations; parental versus PARP-1−/−
[20] = system: MMS-treated CAPAN-1 cells; conditions: cited from earlier work

T1 sequence (P09874 whole entry): as the sequence (P09874 whole entry) above

Structure (SMILES): NC(=O)c1cccc([C@@H]2O[C@H](COP(=O)(O)OP(=O)(O)OC[C@H]3O[C@@H](n4cnc5c(N)ncnc54)[C@H](O)[C@@H]3O)[C@@H](O)[C@H]2O)c1 [BAD, benzamide adenine dinucleotide]
- PARPi type by allosteric effect (PARP-1 [1]): Type I
- binding to CAT versus CATΔHD (CATΔHD [2]): only bind to CATΔHD

Structure (SMILES): Nc1ncnc2c1ncn2[C@@H]1O[C@H](C(=O)N2CCN(CC(=O)Nc3cccc4c3CNC4=O)CC2)[C@@H](O)[C@H]1O [EB-47]
- influence on PARP-1 SSB DNA binding affinity (in words) (PARP-1 [3]): large increase in SSB DNA binding affinity
- influence on dissociation (kd) of PARP-1 from a DNA break (in words) (PARP-1 [4]): markedly slowed release from DNA
- PARP-1 retention on SSB-DNA (WT PARP-1): increased the retention of WT PARP-1 on DNA
- PARP-1 retention on SSB-DNA (PARP-1 W318R [5]): unaffected
- PARP-1 retention on SSB-DNA (PARP-1 R591C [6]): unaffected
- PARP-1 release from / retention on a DNA break (PARP-1 D766/770A [7]): insensitive
- binding to PARP-1 CAT (PARP-1 CAT): bound
- binding to CATΔHD (CATΔHD [8]): bound
- allosteric effect on PARP-1 (HX changes) (PARP-1 [9]): highly localized destabilization of the helical domain (HD)
- allosteric effect on PARP-1 (HX changes) (PARP-1 W318R [10]): destabilization of the αB and αF helices of the HD
- allosteric effect on PARP-1 (HX changes) (PARP-1 R591C [11]): destabilization of the αB and αF helices of the HD
- allosteric effect on PARP-1 (HX changes) (PARP-1 D766/770A [12]): no longer influenced PARP-1 allostery
- PARPi type by allosteric effect (PARP-1 [1]): Type I
- affinity for PARP-1 (PARP-1 [13]): nM range

Structure (SMILES): NC(=O)c1ccc[n+]([C@@H]2O[C@H](COP(=O)([O-])OP(=O)(O)OC[C@H]3O[C@@H](n4cnc5c(N)ncnc54)[C@H](O)[C@@H]3O)[C@@H](O)[C@H]2O)c1 [NAD^+]
- binding to CAT versus CATΔHD (CATΔHD [2]): only bind to CATΔHD

Structure (SMILES): COC(=O)c1cnc(N2CCN(C(=O)c3ccc(-c4nc5c(C(N)=O)cccc5[nH]4)cc3)CC2)nc1 [UKTT15]
- pIC50 (PARP-1 [14]): 8.59
- increase in PARP-1 affinity for DNA relative to no inhibitor (PARP-1 [3]; WT PARP-1): 3.5 fold
- PARP-1 retention on SSB-DNA (WT PARP-1): strong PARP-1 retention on a DNA break
- PARP-1 release from / retention on a DNA break (PARP-1 D766/770A [7]): still retained on DNA
- allosteric effect on PARP-1 (HX changes) (PARP-1 [9]): profound changes to the HX behavior of PARP-1
- PARPi type by allosteric effect (PARP-1 [1]): Type I
- PARP-1 trapping on DNA in cells [15]: increased ability to trap PARP-1 on DNA
- inhibition of ADP-ribosylation activity in cells (PAR levels) [16]: not better than veliparib
- PARP-1-GFP residence time at sites of UV laser-induced damage [17]: increase in the PARP-1-GFP residence time
- killing of CAPAN-1 cells (CAPAN-1 cells): more efficient than veliparib
- BRCA selectivity of cell killing [18]: killing of the SUM149-BRCA1mut cells at a lower concentration compared to the SUM149PT-BRCA1rev cells
- PARP-1 dependence of cell killing [19]: required PARP-1 expression

Structure (SMILES): Cn1ncnc1[C@H]1c2n[nH]c(=O)c3cc(F)cc(c23)N[C@@H]1c1ccc(F)cc1 [talazoparib]
- PARP-1 trapping in cells [20]: most efficient trapper of the clinical inhibitors

More lines, main results first:

- decrease in PARP-1 SSB DNA binding affinity (PARP-1 [3]): 3–5 fold
- influence on dissociation (kd) of PARP-1 from a DNA break (in words) (PARP-1 [4]): slightly accelerated release
- allosteric effect on PARP-1 (HX changes) (PARP-1 [9]): stronger allosteric effects to the HD
- PARPi type by allosteric effect (PARP-1 [1]): Type III
Structure (SMILES): NC(=O)c1cccc2cn(-c3ccc([C@@H]4CCCNC4)cc3)nc12 [niraparib]

- decrease in PARP-1 SSB DNA binding affinity (PARP-1 [3]): 3–5 fold
- influence on dissociation (kd) of PARP-1 from a DNA break (in words) (PARP-1 [4]): slightly accelerated release
- allosteric effect on PARP-1 (HX changes) (PARP-1 [9]): stronger allosteric effects to the HD
- PARPi type by allosteric effect (PARP-1 [1]): Type III
Structure (SMILES): CNCc1ccc(-c2[nH]c3cc(F)cc4c3c2CCNC4=O)cc1 [rucaparib]

- decrease in PARP-1 SSB DNA binding affinity (PARP-1 [3]): 3–5 fold
- influence on dissociation (kd) of PARP-1 from a DNA break (in words) (PARP-1 [4]): slightly accelerated release
- PARP-1 retention on SSB-DNA (WT PARP-1): not significant
- allosteric effect on PARP-1 (HX changes) (PARP-1 [9]): stronger allosteric effects to the HD
- PARPi type by allosteric effect (PARP-1 [1]): Type III
Structure (SMILES): C[C@]1(c2nc3c(C(N)=O)cccc3[nH]2)CCCN1 [veliparib]
- PARP-1 trapping in cells ([20]; chromatin fractionation): poor PARP-1 trapper
